Source: PubChem (several laboratories)
RAM inhibit = yeast RAM network inhibition. S. cerevisiae dse1pr::URA3 reporter, 5-FOA growth OD615, 2 d; analog-sensitive cbk1-as2 kinase mutant strain. inhibition, % at 50 µM. hit rate 1.8% among 190,000;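 active = inhibition above a set limit, 3 SD over mean compound inhibition, cut at about 8.4% in these data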;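 note: 0% = DMSO-only wells with no growth and 100% = 10 µM 1-NA-PP1 full growth; inhibition rescues growth on 5-FOA so higher OD means more RAM inhibition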
WT yeast gro inh = growth inhibition of WT yeast, mitochondrial fusion screen | hit rate 2.1% among 190,000 | mitochondrial fusion phenotypic screen, WT strain | inhibition, % at 10 µM; in the data active = inhibition above about 58%; tested in S. cerevisiae
ABCG2 inh = human ABCG2 inhibition, ABCB1 as counter-screen; IgMXP3 cells, JC-1 efflux, flow cytometry; inhibition, % at 6.6 µM; hit rate 0.1% among 190,000;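 active = inhibition above 80%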;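 note: 0% = DMSO and 100% = nicardipine control wells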
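Test system: IgMXP3 cells (ABCG2) mixed with DDAO far-red-labelled CCRF-Adr cells (ABCB1). Reagent: JC-1 transporter substrate. Compound dosing: single test compound dose, 6.6 µM final. Times: 10 min compound exposure, 25 °C. Detection: flow cytometry of retained JC-1 fluorescence. Read-out basis: efflux inhibition in percent versus controls. Controls: nicardipine and DMSO wells.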
ABCB1 inh = human ABCB1 inhibition, ABCG2 as counter-screen; P08183; CCRF-Adr cells, JC-1 efflux, flow cytometry; hit rate 0.067% among 190,000; inhibition, % at 6.6 µM; AID 1326; in the data active = inhibition above about 40%;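 note: 0% = vehicle and 100% = reference inhibitor; higher value means more JC-1 retained so stronger ABCB1 efflux block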
L major viab = reduces viability of Leishmania major promastigotes. inhibition, % at 10 µM. AID 1063. hit rate 9% among 200,000. resazurin fluorescence viability; in the data active = inhibition above about 50%;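 note: promastigotes grown with compound for 44 hours at 28 °C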
* = called active by the depositor; · = no result given. In the library only some 12% were active in any assay of this set; here they are far more common.

SMILES	RAM inhibit	WT yeast gro inh	ABCG2 inh	ABCB1 inh	L major viab
CCOC(=O)C1CCN(/C=C2\C(=O)NC(=S)N(CC)C2=O)CC1	5	-7	0	0	76*
CCc1ccc(CNCCc2ccc(F)cc2)cc1	1	4	1	1	9
Cc1[nH]c2ccccc2c1C(=O)C(=O)N1CC2CC(C1)c1cccc(=O)n1C2 (centres undefined)	3	5	-1	0	-4
CCCCn1c(N)c(C(=O)NCCN2CCOCC2)c2nc3ccccc3nc21	-1	4	27	2	5
CCC(=NCc1ccco1)c1c(O)[nH]c(=O)[nH]c1=O	2	-12	3	1	-9
O=C1NC(=O)C2(Cc3ccccc3N3CCCC32)C(=O)N1c1cccc(Cl)c1 (centres undefined)	1	5	11	1	-5
CCCCNC(=S)N1CCn2cccc2C1c1cccnc1 (centres undefined)	4	4	0	0	92*
CCC(=O)c1cn(Cc2ccccc2)c2ccccc12	0	-19	3	1	0
CC1(C)C2CC=C(CN3CCOCC3)C1C2 (centres undefined)	-1	13	0	0	64*
CCc1ccccc1N1C(=O)NC(=O)/C(=C\c2cc(C)n(C)c2C)C1=O	4	-11	2	·	54*
CC(C(=O)Nc1ccc(Br)cc1C(=O)c1ccccc1)N1CCCCC1 (centres undefined)	0	·	1	0	100*
O=C1CN=C(c2ccccc2)c2cc(Br)ccc2N1Cc1cc(=O)n2ccccc2n1	1	-3	4	11	82*
COc1ccc(CCNC(=O)c2c(N)n(CCN3CCOCC3)c3nc4ccccc4nc23)cc1	-2	8	7	2	96*
O=c1c2ccccc2nc(/C=C/c2ccc([N+](=O)[O-])o2)n1-c1ccc(O)cc1	4	-15	22	2	99*
C(CCc1nn[nH]n1)CCc1nn[nH]n1	0	-5	2	·	-8
Cc1ccsc1C(=O)C1CCCN(Cc2cccn2-c2ccccn2)C1 (centres undefined)	2	2	13	1	61*
N#Cc1c(/N=C/c2ccc(O)cc2O)sc2c1C1CCN2CC1	1	-9	3	0	-5
CCN(CC)c1ccc(CNCCc2ccc(F)cc2)cc1	1	5	3	1	96*
O=[N+]([O-])c1ccc(N2CCCC2)cc1N/N=C1\CN2CCC1CC2	3	13	8	1	27
CC(=NCCN1CCOCC1)c1c(O)n(C2CCCCC2)c(=O)[nH]c1=O	0	5	5	1	3
CCCCCCN1CCN(c2ccc(Cl)cc2)CC1	-2	33	1	0	82*
Cc1cccc(C)c1NC(=O)c1cccn(Cc2ccc3c(c2)OC(F)(F)O3)c1=O	1	61*	5	1	31
Cc1c2ccncc2c(C)c2c1[nH]c1ccccc12	-1	66*	20	12	100*
CCC(C)n1c(O)c(/C=N/Nc2ccccc2)c(=O)[nH]c1=S (centres undefined)	3	52	0	0	81*
COc1ccc(C(=O)C2CCCN(Cc3ccon3)C2)c(OC)c1 (centres undefined)	-1	2	0	0	-2
SMILES	RAM inhibit	WT yeast gro inh	ABCG2 inh	ABCB1 inh	L major viab
CCN(CC)P(=O)(/C=C(\Cl)c1ccccc1)/C=C(\Cl)c1ccccc1	0	51	1	1	27
Cc1cc(Cl)ccc1C(=O)C1CCCN(C2CCSCC2)C1 (centres undefined)	1	14	13	5	85*
Cc1ccc(CN2C3CCCC2CC(NC(=S)NCc2ccccc2)C3)cc1 (centres undefined)	1	33	1	1	92*
O=C(c1ccc(C(F)(F)F)cc1)C1CCCN(C2CCSCC2)C1 (centres undefined)	-1	6	1	1	92*
Cc1ccc(C(C)C)c(OCC(=O)N2CCN(Cc3nc4cc([N+](=O)[O-])ccc4n3C)CC2)c1	1	46	78	14	97*
CC(C)c1ccc(-n2c(O)c(/C=N/NC(=O)c3ccncc3)c(=O)[nH]c2=O)cc1	0	10	-11	-1	-9
CCC12CN3CC(CC)(CN(C1)C3c1cccnc1)C2=O (centres undefined)	0	9	0	0	1
CC(Cc1ccccc1Sc1ccccc1O)N(C)C (centres undefined)	2	7	3	1	100*
O=C(CCCOc1ccc(Cl)cc1Cl)N1CCC2(CC1)OCCO2	2	25	6	1	-5
CC(NC(=O)Cc1cccc2ccccc12)C(=O)N1CCC(=O)CC1 (centres undefined)	2	13	0	0	-2
CCN(CCNc1ccc([N+](=O)[O-])c2cccnc12)S(=O)(=O)c1ccc(Cl)cc1	9.5*	25	2	-2	89*
O=[N+]([O-])c1ccc(NCCCN2CCOCC2)c2ncccc12	3	0	7	0	87*
COc1cc2c3cc1Oc1cc(ccc1O)C[C@@H]1c4c(cc(OC)c(O)c4Oc4ccc(cc4)C[C@H]3N(C)CC2)CCN1C	0	-9	0	0	100*
CN1CCC(O)(c2ccc(Cl)cc2)C(C(=O)c2ccc(Cl)cc2)C1 (centres undefined)	2	30	1	1	86*
CC(=NCCC(c1ccccc1)c1ccccc1)c1c(O)n(C)c(=O)n(C)c1=O	5	2	-1	0	4
CCCNS(=O)(=O)c1ccc(OCC(=O)N2CCN(Cc3ccccc3)CC2)cc1	0	1	35	3	-3
CCc1ccc(NP(=O)(Oc2ccccc2F)Oc2ccccc2F)cc1	7	62*	-1	0	22
CCN(CC)P(=O)(c1n(CC)cc[n+]1CC)N(CC)CC	0	-19	-3	0	0
COc1cc(OC)c(OC)cc1CNCCc1ccc(OC)c(OC)c1	1	5	1	0	-9
COP(=O)(OC)C1(O)C(=O)Nc2ccc(Br)cc21 (centres undefined)	1	-10	-5	-3	-11
CN(CCc1nnc(N)s1)[N+](=O)[O-]	1	-9	1	0	-5
COc1cc(/C=N/NP(=S)(c2ccccc2)c2ccccc2)ccc1O	2	18	3	2	81*
CCC(C)N1C(=O)/C(=C/c2ccc3c(c2)CCN3CCCCl)C(=O)NC1=S (centres undefined)	6	9	-10	-1	55*
CC(C)(C)OC(=O)c1c(N)n(Cc2ccco2)c2nc3ccccc3nc12	0	2	9	1	35
Cc1[nH]c2ccccc2c1C(=O)C(=O)N1CCC2(CC1)OCCO2	0	6	11	1	-7
CC/C(=N\N1CCCCCC1)c1c(O)n(-c2ccccc2C)c(=O)[nH]c1=O	1	6	3	4	20
